Laboratory results reported in ChEMBL document CHEMBL4402517, “Rational modification of Mannich base-type derivatives as novel antichagasic compounds: Synthesis, in vitro and in vivo evaluation” (Bioorg Med Chem, 2019).

Experiments:
[1] = (§1) Toxicity in BALB/c mouse infected with Trypanosoma cruzi MHOM/Pe/2011/Arequipa;DTU 5 bloodstream trypomastigote assessed as decrease in serum aspartate aminotransferase level in chronic phase at 20 mg/kg/day, po administered for 5 consecutive days starting from day 70 post infection measured on day 100 post infection relative to control; assay type: organism-based; parameters: scale not given: the % may be the effect or the level left; conditions: in vivo
[2] = Mutagenecity against Salmonella typhimurium TA 100 assessed as number of colonies at 7.4 ug/plate in absence of Sprague-Dawley rat S9 with metabolic activation measured after 48 hrs by Ames test (reference value: 35.7 +/- 0.6); assay type: toxicity; conditions: salmonella enterica subsp. enterica serovar typhimurium, s9, 48 h
[3] = Mutagenecity against Salmonella typhimurium TA98 assessed as number of colonies at 66.7 ug/plate in presence of Sprague-Dawley rat S9 measured after 48 hrs by Ames test (reference value: 4 +/- 2); assay type: toxicity, subcellular; conditions: salmonella enterica subsp. enterica serovar typhimurium, s9, 48 h
[4] = Toxicity in BALB/c mouse infected with Trypanosoma cruzi MHOM/Pe/2011/Arequipa;DTU 5 bloodstream trypomastigote assessed as change in serum alkaline phosphatase level in chronic phase at 20 mg/kg/day, po administered for 5 consecutive days starting from day 70 post infection and measured at day 76 post infection relative to control; assay type: organism-based; conditions: in vivo
Summary of the method: (§2)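 Female BALB/c mice (10–12 weeks, 14–20 g; groups of three) were infected i.p. with 5 × 10^5 Arequipa bloodstream trypomastigotes. Dosing was oral at 20 mg/kg/day for 5 days, from day 8 pi (acute) or day 70 pi (chronic), as a 2 mg/ml suspension in 5% DMSO/0.5% HPMC; controls received vehicle. Cyclophosphamide 200 mg/kg i.p. was given at day 80 pi. Serum was collected 2 days post-treatment and at necropsy by cardiac puncture and compared with infected untreated controls.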

[5] = Genotoxicity in Salmonella typhimurium TA1535 harboring pSK1002 assessed as umu gene induction at 0.063 mg/ml in absence of Sprague-Dawley rat liver S9 fraction metabolic activation by SOS/umu assay relative to control; assay type: toxicity; conditions: salmonella enterica subsp. enterica serovar typhimurium, read-out: FC
Summary of the method: (§3)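 umu induction in S. typhimurium TA1535/pSK1002, with or without S9 mix, in 96-well format. β-galactosidase read colorimetrically with ONPG substrate. Output given as relative units and induction factor (IF). The run is valid if positive controls reach IF ≥2. A compound counts as genotoxic at IF ≥2 at a concentration giving ≥80% bacterial survival.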

[6] = as §1, with “change” for “decrease”, “uric acid” for “aspartate aminotransferase”; assay type: organism-based; conditions: in vivo
[7] = Genotoxicity in Salmonella typhimurium TA1535 harboring pSK1002 assessed as umu gene induction at 0.004 mg/ml in presence of Sprague-Dawley rat liver S9 fraction metabolic activation by SOS/umu assay relative to control; assay type: toxicity, subcellular; conditions: salmonella enterica subsp. enterica serovar typhimurium, read-out: FC; summary of the method: as §3
[8] = Mutagenecity against Salmonella typhimurium TA 102 assessed as number of colonies at 22.2 ug/plate in absence of Sprague-Dawley rat S9 with metabolic activation measured after 48 hrs by Ames test (reference value: 78.7 +/- 7.8); assay type: toxicity; conditions: salmonella enterica subsp. enterica serovar typhimurium, s9, 48 h
[9] = Mutagenecity against Salmonella typhimurium TA98 assessed as number of colonies at 22.2 ug/plate in presence of Sprague-Dawley rat S9 measured after 48 hrs by Ames test (reference value: 4 +/- 2); assay type: toxicity, subcellular; conditions: salmonella enterica subsp. enterica serovar typhimurium, s9, 48 h
[10] = (§4) Toxicity in BALB/c mouse infected with Trypanosoma cruzi MHOM/Pe/2011/Arequipa;DTU 5 bloodstream trypomastigote assessed as increase in serum alanine aminotransferase level in acute phase at 20 mg/kg/day, po administered for 5 consecutive days starting from day 8 post infection and measured on day 100 post infection by biochemical analysis relative to control; assay type: organism-based; conditions: in vivo
[11] = Genotoxicity in Salmonella typhimurium TA1535 harboring pSK1002 assessed as survival at 0.25 mg/ml in absence of Sprague-Dawley rat liver S9 fraction metabolic activation after by SOS/umu assay relative to control; assay type: toxicity; conditions: salmonella enterica subsp. enterica serovar typhimurium, read-out: Survival
Summary of the method: (§5)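 Survival of S. typhimurium TA1535/pSK1002 exposed to a range of compound concentrations with or without S9 mix in 96-well format. Survival percentage measured as the cytotoxicity arm of the SOS/umu test. Concentrations with survival ≥80% are counted as non-cytotoxic.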

[12] = Genotoxicity in Salmonella typhimurium TA1535 harboring pSK1002 assessed as survival at 0.031 mg/ml in absence of Sprague-Dawley rat liver S9 fraction metabolic activation by SOS/umu assay relative to control; assay type: toxicity; conditions: salmonella enterica subsp. enterica serovar typhimurium, read-out: Survival; summary of the method: as §5
[13] = Mutagenecity against Salmonella typhimurium TA1535 assessed as number of colonies at 66.7 ug/plate in absence of Sprague-Dawley rat S9 measured after 48 hrs by Ames test (reference value: 13.3 +/- 2.5); assay type: toxicity; conditions: salmonella enterica subsp. enterica serovar typhimurium, s9, 48 h
[14] = Genotoxicity in Salmonella typhimurium TA1535 harboring pSK1002 assessed as survival at 1 mg/ml in presence of Sprague-Dawley rat liver S9 fraction metabolic activation by SOS/umu assay relative to control; assay type: toxicity, subcellular; conditions: salmonella enterica subsp. enterica serovar typhimurium, read-out: Survival; summary of the method: as §5
[15] = as §4, with “change” for “increase”, “lactate dehydrogenase” for “alanine aminotransferase”; assay type: organism-based; conditions: in vivo; summary of the method: as §2
[16] = Mutagenecity against Salmonella typhimurium TA97a assessed as number of colonies at 7.4 ug/plate in presence of Sprague-Dawley rat S9 with metabolic activation measured after 48 hrs by Ames test (reference value: 55 +/- 7.1); assay type: toxicity, subcellular; conditions: salmonella enterica subsp. enterica serovar typhimurium, s9, 48 h
[17] = Genotoxicity in Salmonella typhimurium TA1535 harboring pSK1002 assessed as survival at 0.016 mg/ml in absence of Sprague-Dawley rat liver S9 fraction metabolic activation by SOS/umu assay relative to control; assay type: toxicity; conditions: salmonella enterica subsp. enterica serovar typhimurium, read-out: Survival; summary of the method: as §5
[18] = as §4, with “bloodstream trypomastigotes” for “bloodstream trypomastigote”, “as decrease” for “as increase”, “serum aspartate” for “serum alanine”, “measured at” for “measured on”, “day 14” for “day 100”; assay type: organism-based; parameters: scale not given: the % may be the effect or the level left; conditions: in vivo
[19] = Genotoxicity in Salmonella typhimurium TA1535 harboring pSK1002 assessed as survival at 0.001 mg/ml in presence of Sprague-Dawley rat liver S9 fraction metabolic activation by SOS/umu assay relative to control; assay type: toxicity, subcellular; conditions: salmonella enterica subsp. enterica serovar typhimurium, read-out: Survival
Summary of the method: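 Salmonella typhimurium TA1535/pSK1002 was exposed to compounds at several concentrations with or without S9 mix, and bacterial survival % was measured. β-galactosidase induction was measured colorimetrically with ONPG substrate. Genotoxicity was counted where IF ≥ 2 at ≥80% survival; runs were valid if positive controls reached IF ≥ 2.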

[20] = Genotoxicity in Salmonella typhimurium TA1535 harboring pSK1002 assessed as survival at 0.004 mg/ml in presence of Sprague-Dawley rat liver S9 fraction metabolic activation by SOS/umu assay relative to control; assay type: toxicity, subcellular; conditions: salmonella enterica subsp. enterica serovar typhimurium, read-out: Survival; summary of the method: as §5
[21] = Toxicity in BALB/c mouse infected with Trypanosoma cruzi MHOM/Pe/2011/Arequipa;DTU 5 bloodstream trypomastigote assessed as increase in serum aspartate aminotransferase level in chronic phase at 20 mg/kg/day, po administered for 5 consecutive days starting from day 70 post infection and measured at day 76 post infection relative to control; assay type: organism-based; conditions: in vivo
[22] = as §4, with “as change” for “as increase”, “serum alkaline phosphatase” for “serum alanine aminotransferase”, “measured at” for “measured on”, “day 14” for “day 100”; assay type: organism-based; conditions: in vivo
[23] = as §1, with “increase” for “decrease”, “total bilirubin” for “aspartate aminotransferase”; assay type: organism-based; conditions: in vivo
[24] = as §4, with “total bilirubin” for “alanine aminotransferase”, “days” for “days starting from day 8 post infection”; assay type: organism-based; conditions: in vivo

With `O=C(CCN1CCN(c2ccc(Cl)cc2)CC1)c1ccc(O)cc1` the Activity [1] was “<= 10%”, the Activity [2] was 32.3 and the Activity [3] was 6.3. For the same compound, the Activity [4] was > 10%, the fold induction at 0.063 mg/ml [5] was 0.71 and the Activity [6] was > 10%. It also gave a fold induction at 0.004 mg/ml [7] of 0.71, an Activity [8] of 69.7 and an Activity [9] of 4. The Activity [10] was “<= 20%”, the viability at 0.25 mg/ml [11] was 152% and the viability at 0.031 mg/ml [12] was 107%. The Activity [13] was 3.7, the viability at 1 mg/ml [14] was 213% and the Activity [15] was > 10%. For the same compound, the Activity [16] was 44.3, the viability at 0.016 mg/ml [17] was 130% and the Activity [18] was “<= 10%”. It also gave a viability at 0.001 mg/ml [19] of 106% and a viability at 0.004 mg/ml [20] of 108%.

With `O=C(Cn1ccnc1[N+](=O)[O-])NCc1ccccc1` [BENZNIDAZOLE] the Activity [4] was > 10%, the Activity [21] was “<= 10%” and the Activity [22] was > 10%.

For `O=C(CCN1CCN(c2ccc(C(F)(F)F)cc2)CC1)c1ccc(O)cc1`, the Activity [23] was “<= 20%”, the fold induction at 0.063 mg/ml [5] was 0.67 and the fold induction at 0.004 mg/ml [7] was 0.77. The viability at 0.25 mg/ml [11] was 149%, the viability at 0.031 mg/ml [12] was 112% and the Activity [24] was > 40%. For the same compound, the viability at 1 mg/ml [14] was 216%, the Activity [15] was > 10% and the viability at 0.016 mg/ml [17] was 127%. It also gave a viability at 0.001 mg/ml [19] of 106% and a viability at 0.004 mg/ml [20] of 112%.
